Each structure is given as a SMILES string.

In experiment [1] the target is T1, Muscarinic acetylcholine receptor M4 (Homo sapiens) (UniProt P08173).
T1 sequence (whole entry): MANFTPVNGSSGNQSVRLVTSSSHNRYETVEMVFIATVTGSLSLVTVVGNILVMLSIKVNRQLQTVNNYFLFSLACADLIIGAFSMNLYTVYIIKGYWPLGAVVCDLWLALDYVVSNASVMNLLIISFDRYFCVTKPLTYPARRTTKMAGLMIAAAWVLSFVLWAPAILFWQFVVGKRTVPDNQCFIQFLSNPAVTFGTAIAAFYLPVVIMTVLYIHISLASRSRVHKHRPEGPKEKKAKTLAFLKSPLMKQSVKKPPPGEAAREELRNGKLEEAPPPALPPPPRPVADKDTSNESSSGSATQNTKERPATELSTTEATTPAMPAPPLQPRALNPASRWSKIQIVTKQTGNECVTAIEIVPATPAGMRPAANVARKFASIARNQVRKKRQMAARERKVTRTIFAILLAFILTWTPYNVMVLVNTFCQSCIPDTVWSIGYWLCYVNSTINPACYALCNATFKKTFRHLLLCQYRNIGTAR
The experiment in a line: Binding affinity at the unliganded human muscarinic acetylcholine receptor M4 was estimated as log affinity (log1/M). The essentials: (§1)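 Equilibrium runs were ≥2 h with 2 × 10⁻⁴ M GTP and 0.1–0.7 nM ³H-NMS. Nonspecific binding was defined with 10⁻⁶ M QNB, and bound ligand was filtered and counted. Log affinities came from semiquantitative plus off-rate, quantitative equilibrium, or nonequilibrium assays, fitted by nonlinear least squares to the allosteric ternary complex model.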

Experiment [2] deals with T2, Muscarinic acetylcholine receptor M2 (Homo sapiens) (UniProt P08172).
T2 sequence (whole entry): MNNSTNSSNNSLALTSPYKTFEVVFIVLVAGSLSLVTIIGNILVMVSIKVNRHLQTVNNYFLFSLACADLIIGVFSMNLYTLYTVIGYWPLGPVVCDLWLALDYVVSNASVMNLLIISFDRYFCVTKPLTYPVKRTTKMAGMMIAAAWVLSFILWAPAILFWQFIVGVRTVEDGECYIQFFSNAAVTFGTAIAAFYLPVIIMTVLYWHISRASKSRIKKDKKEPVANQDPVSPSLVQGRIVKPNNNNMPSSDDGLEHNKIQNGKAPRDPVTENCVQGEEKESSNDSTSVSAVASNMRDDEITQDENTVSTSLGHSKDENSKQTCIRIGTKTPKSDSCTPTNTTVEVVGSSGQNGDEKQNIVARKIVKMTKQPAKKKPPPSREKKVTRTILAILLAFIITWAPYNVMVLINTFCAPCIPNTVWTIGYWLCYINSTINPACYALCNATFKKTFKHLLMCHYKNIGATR
The experiment in a line: Binding affinity at the unliganded human muscarinic acetylcholine receptor M2 was estimated as log affinity (log1/M). An outline of the steps:
as §1

Experiment [3] addresses T3, Muscarinic acetylcholine receptor M5 (Homo sapiens) (UniProt P08912).
T3 sequence (whole entry): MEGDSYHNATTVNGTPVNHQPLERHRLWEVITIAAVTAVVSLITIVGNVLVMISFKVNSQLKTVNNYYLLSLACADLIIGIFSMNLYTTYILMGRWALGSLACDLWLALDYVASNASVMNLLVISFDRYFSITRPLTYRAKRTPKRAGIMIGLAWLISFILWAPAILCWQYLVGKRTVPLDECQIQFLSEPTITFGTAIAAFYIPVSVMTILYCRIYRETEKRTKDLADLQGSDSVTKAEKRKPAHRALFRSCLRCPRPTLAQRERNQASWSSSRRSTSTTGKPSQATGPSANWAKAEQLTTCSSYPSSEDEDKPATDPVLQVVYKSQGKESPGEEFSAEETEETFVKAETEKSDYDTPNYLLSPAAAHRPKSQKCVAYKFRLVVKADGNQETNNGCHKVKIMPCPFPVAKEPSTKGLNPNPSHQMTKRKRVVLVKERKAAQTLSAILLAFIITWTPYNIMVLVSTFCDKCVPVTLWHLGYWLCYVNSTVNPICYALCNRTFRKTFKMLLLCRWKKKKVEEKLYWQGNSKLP
Kind of experiment: Binding affinity at the NMS liganded human muscarinic acetylcholine receptor M5 was estimated as log affinity (log1/M). An outline of the steps: as §1

For experiment [4], the target named is T4, Muscarinic acetylcholine receptor M1 (Homo sapiens) (UniProt P11229).
T4 sequence (whole entry): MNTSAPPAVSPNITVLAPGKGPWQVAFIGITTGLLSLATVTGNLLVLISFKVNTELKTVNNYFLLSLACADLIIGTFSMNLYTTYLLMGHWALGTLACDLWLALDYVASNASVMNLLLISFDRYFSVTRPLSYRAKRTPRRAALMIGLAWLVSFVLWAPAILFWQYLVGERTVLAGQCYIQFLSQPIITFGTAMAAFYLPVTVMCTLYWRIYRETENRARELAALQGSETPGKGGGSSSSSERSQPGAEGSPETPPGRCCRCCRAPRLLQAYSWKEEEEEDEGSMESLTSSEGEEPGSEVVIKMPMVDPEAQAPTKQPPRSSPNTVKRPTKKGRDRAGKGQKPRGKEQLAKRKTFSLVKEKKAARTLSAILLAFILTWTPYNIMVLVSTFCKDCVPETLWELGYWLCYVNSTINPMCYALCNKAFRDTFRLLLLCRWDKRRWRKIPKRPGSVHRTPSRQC
The experiment in a line: Binding affinity at the NMS liganded human muscarinic acetylcholine receptor M1 was estimated as log affinity (log1/M). An outline of the steps: as §1

Experiment [5] addresses T1, Muscarinic acetylcholine receptor M4 (Homo sapiens). The experiment in a line: Cooperativity with NMS at human muscarinic acetylcholine receptor M4. The essentials: (§2)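 Equilibrium ³H-NMS binding in CHO membranes expressing human m1–m5 receptors was measured with and without ACh, alone and with three agent concentrations. Data were converted to affinity ratios, meaning apparent primary-ligand affinity with agent divided by affinity without it.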

The target is the same in experiment [6]. Kind of experiment: Binding affinity at the NMS liganded human muscarinic acetylcholine receptor M4 was estimated as log affinity (log1/M). The essentials:
as §1

Experiment [7] concerns the target T4, Muscarinic acetylcholine receptor M1 (Homo sapiens). The experiment in a line: Cooperativity with NMS at human muscarinic acetylcholine receptor M1. An outline of the steps:
as §2

Experiment [8] shares this target. Kind of experiment: Binding affinity at the unliganded human muscarinic acetylcholine receptor M1 was estimated as log affinity (log1/M). An outline of the steps: as §1
Experiment [9] has as its target Muscarinic acetylcholine receptor M3 (Homo sapiens) (UniProt P20309). The experiment in a line: Binding affinity at the NMS liganded human muscarinic acetylcholine receptor M3 was estimated as log affinity (log1/M). An outline of the steps:
as §1

Experiment [10] addresses T1, Muscarinic acetylcholine receptor M4 (Homo sapiens). The experiment in a line: Cooperativity with acetylcholine at human muscarinic acetylcholine receptor M4. The essentials:
as §2

For experiment [11], the target named is T2, Muscarinic acetylcholine receptor M2 (Homo sapiens). Kind of experiment: Cooperativity with NMS at human muscarinic acetylcholine receptor M2. An outline of the steps:
as §2

Experiment [12] deals with Muscarinic acetylcholine receptor M3 (Homo sapiens) (UniProt P20309). Kind of experiment: Cooperativity with acetylcholine at human muscarinic acetylcholine receptor M3. An outline of the steps:
as §2

The target in experiment [13] is T4, Muscarinic acetylcholine receptor M1 (Homo sapiens). The experiment in a line: Cooperativity with acetylcholine at human muscarinic acetylcholine receptor M1. The essentials: as §2
For experiment [14], the target named is T3, Muscarinic acetylcholine receptor M5 (Homo sapiens). The experiment in a line: Cooperativity with acetylcholine at Muscarinic acetylcholine receptor M5. The essentials: as §2
Experiment [15] addresses Muscarinic acetylcholine receptor M3 (Homo sapiens) (UniProt P20309). Kind of experiment: Binding affinity at the unliganded human muscarinic acetylcholine receptor M3 was estimated as log affinity (log1/M). The essentials: as §1
Experiment [16] has as its target T3, Muscarinic acetylcholine receptor M5 (Homo sapiens). Kind of experiment: Cooperativity with NMS at Muscarinic acetylcholine receptor M5. The essentials: as §2
The target is the same in experiment [17]. The experiment in a line: Binding affinity at the unliganded Muscarinic acetylcholine receptor M5 was estimated as log affinity (log1/M). An outline of the steps: as §1
Experiment [18] addresses T2, Muscarinic acetylcholine receptor M2 (Homo sapiens). Kind of experiment: Binding affinity at the NMS liganded human muscarinic acetylcholine receptor M2 was estimated as log affinity (log1/M). An outline of the steps:
as §1

Experiment [19] shares this target. The experiment in a line: Cooperativity with acetylcholine at human muscarinic acetylcholine receptor M2. An outline of the steps: as §2
In experiment [20] the target is Muscarinic acetylcholine receptor M3 (Homo sapiens) (UniProt P20309). The experiment in a line: Cooperativity with NMS at human muscarinic acetylcholine receptor M3. The essentials: as §2
Sequence of Muscarinic acetylcholine receptor M3 (Homo sapiens) (P20309 whole entry, looked up): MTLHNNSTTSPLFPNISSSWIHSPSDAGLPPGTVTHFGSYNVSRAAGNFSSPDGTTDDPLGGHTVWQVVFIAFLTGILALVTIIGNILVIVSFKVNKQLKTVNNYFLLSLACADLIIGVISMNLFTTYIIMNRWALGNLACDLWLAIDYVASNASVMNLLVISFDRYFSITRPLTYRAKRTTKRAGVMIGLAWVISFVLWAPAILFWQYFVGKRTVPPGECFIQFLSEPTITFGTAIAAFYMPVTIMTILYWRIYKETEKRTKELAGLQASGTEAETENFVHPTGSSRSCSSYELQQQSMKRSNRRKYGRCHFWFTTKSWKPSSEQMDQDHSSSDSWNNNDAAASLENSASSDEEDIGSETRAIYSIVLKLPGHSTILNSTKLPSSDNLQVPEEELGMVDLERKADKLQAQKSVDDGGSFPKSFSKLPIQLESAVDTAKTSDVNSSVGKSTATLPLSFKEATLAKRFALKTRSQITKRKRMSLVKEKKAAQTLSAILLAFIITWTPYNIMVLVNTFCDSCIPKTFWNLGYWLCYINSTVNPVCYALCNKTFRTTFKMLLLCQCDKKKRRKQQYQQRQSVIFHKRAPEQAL

As to `COc1cc2c(cc1OC)[C@@]13CC[N+]4(Cc5ccccc5)CC5=CCO[C@H]6CC(=O)N2[C@H]1[C@H]6[C@H]5C[C@@H]34` (some centres undefined), the Affinity in experiment [1] was 4.5; in [2] it was 4.6; in [3], 3.7; in [4] it was 4.4; in experiment [6], 4.5; in experiment [8], below 4.6. Further, the Affinity is 3.8 in experiment [9], above 4 in [15], 3.7 in experiment [17] and 4.8 in experiment [18]. For the same molecule, the Cooperativity is 1.19 in experiment [5]; 0.8 in [7]; 0.8 in experiment [10]; above 2 in experiment [11]; 2 in experiment [12]; 0.8 in [13]. Moreover, the Cooperativity in [14] was 0.8; in experiment [16], 1.19; in experiment [19] it was 0.8; in experiment [20], 0.8.

In the case of `COc1cc2c(cc1OC)[C@@]13CCN4CC5=CCO[C@H]6CC(=O)N2[C@H]1[C@H]6[C@H]5C[C@H]43`, the Affinity in [1] is 4.8; in experiment [2], 4.5; in [3], 3.3; in experiment [4], 4.5; in experiment [6], 4.5; in [8] it was 4.6. Also, the Affinity is 2.9 in experiment [9], 3.5 in experiment [15], 4.3 in [17] and 4.7 in experiment [18]. For the same molecule, the Cooperativity worked out at 0.8 in experiment [5]; 1.19 in experiment [7]; 0.8 in [10]; 2 in [11]; 0.8 in experiment [12]; 2 in [13]. Also, the Cooperativity in experiment [14] is below 0.2; in [16], below 0.2; in experiment [19], 0.8; in experiment [20], 0.8.

For `COc1cc2c(cc1OC)[C@@]13CC[N+]4(C)CC5=CCO[C@H]6CC(=O)N2[C@H]1[C@H]6[C@H]5C[C@@H]34` (some centres undefined), the Affinity in experiment [1] is 4.3; in experiment [2] it was 4; in experiment [3] it was 2.9; in [4], 4; in [6], 4.4; in [8] it was 4. The Affinity in [9] was 3.6; in experiment [15] it was 3.5; in [17], 3.3; in experiment [18], 4.5. Moreover, the Cooperativity is 1.19 in [5]; 1.19 in [7]; 0.8 in experiment [10]; above 2 in experiment [11]; 2 in experiment [12]; 0.8 in experiment [13]. For the same molecule, the Cooperativity in experiment [14] is below 0.2; in experiment [16] it was 0.8; in [19], 0.8; in experiment [20] it was 1.19.

On to `C=CC[N+]12CC[C@@]34c5cc(OC)c(OC)cc5N5C(=O)C[C@@H]6OCC=C(C1)[C@H](C[C@@H]32)[C@@H]6[C@H]54` (some centres undefined), for which the Affinity in experiment [1] was 4.5; in experiment [2] it was 4.5; in [4], 4.2; in experiment [6] it was 4.6; in experiment [8] it was 4.4; in experiment [9] it was 3.5. The Affinity in experiment [15] is 3.8; in experiment [17], 3.8; in experiment [18], 4.7. The Cooperativity in experiment [5] is 1.19; in experiment [7] it was 0.8; in [10], 0.8; in experiment [11], 2; in experiment [12], 2; in experiment [13] it was 0.8. Moreover, the Cooperativity in [14] is 0.8; in experiment [16] it was 1.19; in [19], 0.8; in experiment [20], 0.8.

In the case of `COc1cc2c(cc1OC)[C@@]13CC[N+]4([O-])CC5=CCO[C@H]6CC(=O)N2[C@H]1[C@H]6[C@H]5C[C@@H]34` (some centres undefined), the Affinity in experiment [1] is 3.7; in [2], 2.7; in experiment [3] it was 2.7; in [4], 3.6; in experiment [6], 3.7; in experiment [8] it was 3.4. The Affinity is 2.8 in [9], 2.8 in experiment [15], 2.5 in experiment [17] and 3.3 in [18]. The Cooperativity was 1.19 in experiment [5]; 2 in experiment [7]; 2 in [10]; above 2 in experiment [11]; above 2 in experiment [12]; 1.19 in experiment [13]. The Cooperativity stood at 0.8 in [14], 2 in [16], 0.8 in [19] and 1.19 in [20].

With `COc1cc2c(cc1OC)[C@@]13CC[N+]4(N)CC5=CCO[C@H]6CC(=O)N2[C@H]1[C@H]6[C@H]5C[C@@H]34` (some centres undefined), the Affinity in [1] is below 4; in experiment [2] it was below 4; in [3], 3.3; in [4], 3.8; in experiment [6], 4.2; in experiment [8], 3.8. For the same molecule, the Affinity in experiment [9] was 3.9; in [15] it was 3.8; in experiment [17] it was 3.6; in experiment [18], 4.2. In addition, the Cooperativity in experiment [5] was 2; in [7], 1.19; in experiment [10] it was 0.8; in [11], 2; in [12], above 2; in experiment [13], 0.8. Further, the Cooperativity in experiment [14] was 0.8; in experiment [16] it was 0.8; in experiment [19] it was 0.8; in experiment [20] it was 1.19.

The values are drawn from ChEMBL document CHEMBL1132569.
